Sampled rows, rich in hits. Any-hit rate of the full collection: about 1.9%.
ABHD5-PLIN5 inh = blocks binding of human ABHD5 to perilipin-5; Q00G26+Q8WTS1; Split G. princeps luciferase complementation, luminescence, 4 h; AID 602281; 360,000 tested, 0.78% active; inhibition, % at 4 µM;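 active means inhibition above the mean inhibition across every tested compound plus 3 SD, cut at about 22% in these data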;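 further: 0% = DMSO only wells and the 100% control is not disclosed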
NadD inh = NadD (S. aureus) enzyme inhibition | purified NadD enzyme, colorimetric absorbance read-out | inhibition, % at 20 µM | 360,000 tested, 0.78% active | AID 602399; in the data active means inhibition above about 26%
Rin1 Abl inh = blocks binding of human Rin1 to Abl; P00519+Q13671; TR-FRET Rin1/Abl binding, biochemical; inhibition, % at 7.35 µM; 360,000 tested, 0.4% active; in the data active means inhibition above about 5%, passing the limit was not always enough
Rpn11 block = blocks the human proteasome subunit Rpn11. inhibition, % at 20 µM. human 26S proteasome, Ub4-pepOG fluorescence polarization; 20S core pre-blocked with epoxomicin. 360,000 tested, 0.59% active. AID 588493. O00487;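 active means inhibition at 20 µM, scaled to each plate's controls, above about 33%, limit read from the data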
XiGFP reactiv = X-chromosome reactivation activator; XiGFP mouse fibroblasts, % GFP-positive cells imaging, 3 d; cells co-treated with 5-aza-dC sensitizer; scaled so ellipticine positive control = 100%; activation, % at 7.58 µM; 360,000 tested, 0.055% active; AID 743238;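 active means mean normalized replicate activation at least 10% and every replicate at or above 10%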;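 further: 0% = median of on-plate neutral control wells and 100% = ellipticine 6 µM median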
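System: XiGFP fibroblasts, SV40-immortalized. Medium: DMEM plus 5-aza-dC sensitizer. Doses: single point. Timing: 3 d treatment, 15 min room-temperature fixation. Control set: ellipticine 6 µM.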
Rpn11 confirm = Rpn11 inhibition confirmation, single concentration; shares compounds with Rpn11 block; purified human 26S proteasome, Ub4-pepOG fluorescence polarization; proteasome pretreated with epoxomicin; inhibition, % at 20 µM; 1,900 tested, 29% active
MMP-2 counter = MMP-2 (human) inhibition counter-screen. shares compounds with Rpn11 block. recombinant MMP-2, FRET peptide cleavage fluorescence. inhibition, % at 20 µM. 1,900 tested, 4% active. AID 602330;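 further: human MMP-2 activated beforehand with APMA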
Target sequence (P08253 whole entry, looked up): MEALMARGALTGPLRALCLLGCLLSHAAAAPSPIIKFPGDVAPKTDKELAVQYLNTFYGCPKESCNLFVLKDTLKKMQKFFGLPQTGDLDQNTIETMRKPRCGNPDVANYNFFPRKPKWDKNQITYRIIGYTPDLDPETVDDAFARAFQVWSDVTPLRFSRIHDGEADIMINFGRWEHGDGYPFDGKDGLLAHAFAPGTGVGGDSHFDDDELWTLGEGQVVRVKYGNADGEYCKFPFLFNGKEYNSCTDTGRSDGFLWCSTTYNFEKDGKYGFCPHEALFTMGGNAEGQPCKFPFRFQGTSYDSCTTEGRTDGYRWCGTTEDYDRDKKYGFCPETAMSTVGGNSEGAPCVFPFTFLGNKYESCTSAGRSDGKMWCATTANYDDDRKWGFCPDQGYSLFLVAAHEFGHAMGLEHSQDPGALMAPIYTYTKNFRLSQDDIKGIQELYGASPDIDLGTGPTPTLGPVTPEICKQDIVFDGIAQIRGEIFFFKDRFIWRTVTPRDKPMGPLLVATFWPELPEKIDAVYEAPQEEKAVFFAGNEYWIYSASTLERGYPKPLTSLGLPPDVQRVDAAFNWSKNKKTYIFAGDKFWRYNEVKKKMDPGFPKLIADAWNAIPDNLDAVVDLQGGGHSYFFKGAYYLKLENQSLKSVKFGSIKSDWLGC
Thrombin FP = counter-screen for RPN11 inhibitors: inhibition of bovine thrombin | shares compounds with Rpn11 block | bovine thrombin cleavage of Ub4-pepOG, fluorescence polarization | inhibition, % at 20 µM | 1,900 tested, 13% active;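 active means mean inhibition at least 40% at 20 µM, or signal 3 deviations below plate average, so some actives read negative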;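 further: plate controls were thrombin with DMSO for no effect and buffer wells lacking thrombin for full effect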
* marks the source's active call; other numbers are inactive results; x = no result given; + = active, no number; ! = not active in a repeat. Unless noted, no stated cut-off is given here; in the data, active means inhibition above about 40%; inactive means the rest.

SMILES	ABHD5-PLIN5 inh	NadD inh	Rin1 Abl inh	Rpn11 block	XiGFP reactiv	Rpn11 confirm	MMP-2 counter	Thrombin FP
CCN(CC)CCOC(=O)c1ccc(N=Cc2c(O)[nH]c(=O)[nH]c2=O)cc1	8	5	2	99*	x	104*	-6	73*
Cc1c(P(=S)(c2ccccc2)c2ccccc2)[n+]2ccccc2n1C	2	19	-1	79*!	0	78*	-249	13
CCOc1ccc(N2C(=O)/C(=C/c3ccc(C)o3)C(=O)NC2=S)cc1	-7	16	2	77*	0	25	57*	34
C=C1C(=O)OC2C1CCC(C)C1(O)C=CC(=O)C21C (stereo not given)	3	6	1	0	x	x	x	x
O=C1NC(=O)N(c2ccccc2)C(=O)/C1=C/C=C/c1ccco1	22	4	3	52*	0	13	21	5
O=C(Cc1ccccc1)N1CCCCN2[C@@H](CO)[C@H](c3ccc(C#CC4(O)CCCC4)cc3)[C@@H]2C1	x	x	x	x	0	x	x	x
CC1(C)C(C(=O)N2CCN(c3ccc(Cl)cc3)CC2)C1(C)C	-2	-2	1	49*	0	5	-16	-6
O=C1NC(=O)N(c2ccc3c(c2)OCO3)C(=O)/C1=C/c1ccc(N2CCCC2)o1	8	-3	-17	x	0	x	x	x
CCC(C)N1CCN(C(=O)COc2ccc3ccccc3c2)CC1 (stereo not given)	-4	-10	4	79*	0	-2	-9	1
Cc1cccc(N2C(=O)/C(=C/c3ccc(CN(CCC#N)S(C)(=O)=O)o3)C(=O)NC2=S)c1	0	20	-4	42*	x	73*	46*	125*
O=C1NC(=O)C(=Cc2ccc(N3CCOCC3)cc2)C(=O)N1	-2	-6	1	8	0	x	x	x
O=C1NC(=O)N(c2ccc(Cl)cc2)C(=O)/C1=C\c1ccc(Sc2nc3ccccc3[nH]2)o1	4	55*	5	52*	0	74*	15	49*
O=C1NC(=S)N(c2ccc(F)cc2)C(=O)/C1=C\c1ccoc1	-4	32*	3	+	x	x	x	x
COc1ccc(CN2CCN(C(=O)COc3ccc4ccccc4c3)CC2)c(OC)c1	13	-4	-1	-3	0	x	x	x
Cn1c(O)c(/C=N/NC(=O)c2ccncc2)c(=O)n(C)c1=S	8	8	0	96*	0	39	-39	20
CCN(CC)c1ccc(N=Cc2c(O)n(-c3cc(OC)ccc3OC)c(=O)[nH]c2=O)cc1	-3	7	3	40*	x	46*	-9	42*
O=C(N/N=C/c1c(O)n(CCC2=CCCCC2)c(=S)[nH]c1=O)c1ccccc1	0	19	-4	48*	0	76*	-2	13
COc1ccccc1CN1[C@H](CO)[C@@H](c2ccccc2)C12CN(C(=O)Cc1ccccc1)C2	x	x	x	x	0	x	x	x
CCOC(=O)c1c(-n2c(C)cc(/C=C3\C(=O)NC(=O)N(C)C3=O)c2C)sc2c1CCCC2	-16	13	5	17	x	x	x	x
Cc1cc(/C=C2/C(=O)NC(=O)N(c3ccccc3)C2=O)c(C)n1-c1ccc(F)cc1	6	3	0	10	x	x	x	x
O=C(Cc1ccccc1)N1CCCCN2[C@H](CO)[C@H](c3ccc(C#CC4(O)CCCC4)cc3)[C@@H]2C1	x	x	x	x	0	x	x	x
COC(=O)[C@@H]1[C@@H](CO)[C@@H]2Cn3c(cccc3=O)[C@H]1N2C(=O)C1CCCC1	x	x	x	x	1	x	x	x
COc1ccc(/C=N\N=C(N)N)cc1	-3	0	-2	-2	0	x	x	x
CCc1ccc(N2C(=O)NC(=O)/C(=C\c3cccn3CCOc3ccc(C(C)C)cc3)C2=O)cc1	2	2	-2	62*	0	-16	-63	-9

Assay outcomes from PubChem.
